# Data taken from ChEMBL document CHEMBL1139173, “Novel selective human mitochondrial kinase inhibitors: design, synthesis and enzymatic activity” (Bioorg Med Chem, 2007).
# Experiments:
# Deoxynucleoside kinase = target: T1, Deoxynucleoside kinase (Drosophila melanogaster, UniProt Q9XZT6); assay: Inhibition of Drosophila melanogaster dNK assessed as [methyl-3H]dThd phosphorylation
# T1 sequence (Q9XZT6 whole entry): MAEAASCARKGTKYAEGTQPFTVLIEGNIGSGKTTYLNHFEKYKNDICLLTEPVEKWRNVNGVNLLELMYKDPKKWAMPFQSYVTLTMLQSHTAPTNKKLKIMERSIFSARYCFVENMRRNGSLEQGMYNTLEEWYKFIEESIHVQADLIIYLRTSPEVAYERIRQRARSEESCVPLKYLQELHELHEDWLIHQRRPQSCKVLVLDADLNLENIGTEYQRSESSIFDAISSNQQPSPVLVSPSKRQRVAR
# Summary of the method: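 Purified recombinant enzyme expressed as a GST fusion. Mix: 50 mM Tris–HCl pH 8.0, 2.5 mM MgCl2, 10 mM DTT, 0.5 mM CHAPS, 3 mg/mL BSA, 2.5 mM ATP, 2 µM [methyl-3H]dThd (0.25 µCi). Incubated 37 °C, 30 min, with varied inhibitor levels. Aliquots spotted on DE-81 disks, washed, scintillation-counted.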
# [1] = target: T2, Thymidine kinase 2, mitochondrial (Homo sapiens, UniProt O00142); assay: Inhibition of human TK2 assessed as [methyl-3H]dThd phosphorylation
# T2 sequence (O00142 whole entry): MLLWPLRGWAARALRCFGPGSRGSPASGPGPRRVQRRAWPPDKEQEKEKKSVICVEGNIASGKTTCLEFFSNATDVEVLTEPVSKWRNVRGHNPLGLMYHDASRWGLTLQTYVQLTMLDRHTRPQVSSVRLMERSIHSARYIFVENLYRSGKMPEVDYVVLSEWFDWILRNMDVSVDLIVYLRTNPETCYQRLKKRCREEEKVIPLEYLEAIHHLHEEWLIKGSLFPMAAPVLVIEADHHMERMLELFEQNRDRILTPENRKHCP
# Summary of the method: (§1)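 Purified recombinant GST-fusion kinases (from pGEX-5X-1 cDNAs) assayed in 50 mM Tris–HCl pH 8.0, 2.5 mM MgCl₂, 10 mM DTT, 0.5 mM CHAPS, 3 mg/mL BSA, 2.5 mM ATP, 0.25 µCi [methyl-³H]dThd (2 µM), ± varying inhibitor levels, 37 °C for 30 min. Reactions spotted on DE-81 filter disks, washed, and counted by scintillation. IC50 is the concentration halving dThd phosphorylation.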
# Thymidine kinase [2] = target: T3, Thymidine kinase (Human alphaherpesvirus 1, UniProt Q9QNF7); assay: Inhibition of HSV1 TK assessed as [methyl-3H]dThd phosphorylation; summary of the method: as §1
# T3 sequence (Q9QNF7 whole entry): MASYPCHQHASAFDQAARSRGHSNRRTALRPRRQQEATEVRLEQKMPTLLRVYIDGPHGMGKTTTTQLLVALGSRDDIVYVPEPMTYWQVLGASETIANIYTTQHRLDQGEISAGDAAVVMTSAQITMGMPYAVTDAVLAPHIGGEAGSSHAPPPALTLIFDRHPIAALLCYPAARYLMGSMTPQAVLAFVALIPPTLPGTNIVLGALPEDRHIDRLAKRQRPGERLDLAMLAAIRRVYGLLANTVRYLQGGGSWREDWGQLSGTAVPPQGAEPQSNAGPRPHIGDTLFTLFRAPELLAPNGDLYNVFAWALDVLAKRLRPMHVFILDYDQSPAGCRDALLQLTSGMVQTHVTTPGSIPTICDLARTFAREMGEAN
# [3] = target: T4, Thymidine kinase, cytosolic (Homo sapiens, UniProt P04183); assay: Inhibition of human TK1 assessed as [methyl-3H]dThd phosphorylation; summary of the method: as §1
# T4 sequence (P04183 whole entry): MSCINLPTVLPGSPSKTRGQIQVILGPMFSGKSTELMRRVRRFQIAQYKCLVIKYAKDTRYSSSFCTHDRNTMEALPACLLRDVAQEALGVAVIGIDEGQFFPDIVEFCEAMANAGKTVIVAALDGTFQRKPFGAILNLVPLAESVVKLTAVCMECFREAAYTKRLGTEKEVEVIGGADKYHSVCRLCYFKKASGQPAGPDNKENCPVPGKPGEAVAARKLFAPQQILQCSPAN
# Thymidine kinase [4] = target: T5, Thymidine kinase (Varicella-zoster virus (strain Dumas) (HHV-3) (Human herpesvirus 3), UniProt P09250); assay: Inhibition of VZV TK assessed as [methyl-3H]dThd phosphorylation; parameters: species or system Human alphaherpesvirus 3
# T5 sequence (P09250 whole entry): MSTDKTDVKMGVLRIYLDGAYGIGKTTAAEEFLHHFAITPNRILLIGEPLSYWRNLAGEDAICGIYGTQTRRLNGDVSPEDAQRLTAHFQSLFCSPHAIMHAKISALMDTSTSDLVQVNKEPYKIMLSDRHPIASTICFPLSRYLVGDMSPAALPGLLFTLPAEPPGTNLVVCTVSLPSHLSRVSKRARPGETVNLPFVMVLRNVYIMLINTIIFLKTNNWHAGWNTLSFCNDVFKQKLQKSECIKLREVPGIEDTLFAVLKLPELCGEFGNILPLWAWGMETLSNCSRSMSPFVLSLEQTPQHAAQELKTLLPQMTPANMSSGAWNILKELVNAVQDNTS
compound,measurement,setting,value
CCCCC(=O)O[C@H]1[C@H](O)[C@@H](CO)O[C@H]1n1cnc2c(=O)[nH]c(N)nc21,IC50,Deoxynucleoside kinase,> 500 µM
same,IC50,[1],> 500 µM
same,IC50,Thymidine kinase [2],> 500 µM
same,IC50,[3],> 500 µM
same,IC50,Thymidine kinase [4],> 500 µM
CC(C)(C)OC(=O)NCCCCCCCC(=O)O[C@H]1[C@H](O)[C@@H](CO)O[C@H]1n1cc(/C=C/Br)c(=O)[nH]c1=O,IC50,Deoxynucleoside kinase,74 µM
same,IC50,[1],6.4 µM
same,IC50,Thymidine kinase [2],447 µM
same,IC50,Thymidine kinase [4],349 µM
CCCCCCCCO[C@H]1[C@H](O)[C@@H](CO)O[C@H]1n1cc(C)c(=O)[nH]c1=O,IC50,Thymidine kinase [2],> 1000 µM
CCCCCCCC(=O)O[C@H]1[C@H](O)[C@@H](CO)O[C@H]1n1cc(C)c(=O)[nH]c1=O,IC50,Deoxynucleoside kinase,> 1000 µM
same,IC50,[1],120 µM
same,IC50,Thymidine kinase [2],> 1000 µM
same,IC50,[3],> 1000 µM
same,IC50,Thymidine kinase [4],> 1000 µM
CC(C)(C)OC(=O)NCCCC(=O)O[C@H]1[C@H](O)[C@@H](CO)O[C@H]1n1cc(/C=C/Br)c(=O)[nH]c1=O,IC50,Deoxynucleoside kinase,133 µM
same,IC50,[1],55 µM
same,IC50,Thymidine kinase [2],485 µM
same,IC50,Thymidine kinase [4],130 µM
COCC(=O)O[C@H]1[C@H](O)[C@@H](CO)O[C@H]1n1cc(/C=C/Br)c(=O)[nH]c1=O,IC50,Deoxynucleoside kinase,215 µM
same,IC50,Thymidine kinase [2],84 µM
CC(C)(C)OC(=O)NCCCCCCCCCCCC(=O)O[C@H]1[C@H](O)[C@@H](CO)O[C@H]1n1cc(/C=C/Br)c(=O)[nH]c1=O,IC50,Deoxynucleoside kinase,≥ 500 µM
same,IC50,[1],3.8 µM
same,IC50,Thymidine kinase [2],> 500 µM
same,IC50,Thymidine kinase [4],> 500 µM
CCCCCCCCCCCC(=O)O[C@H]1[C@H](O)[C@@H](CO)O[C@H]1n1cc(C)c(=O)[nH]c1=O,IC50,Thymidine kinase [2],≥ 1000 µM
same,IC50,[3],≥ 1000 µM
COc1ccc(CC(=O)O[C@H]2[C@H](O)[C@@H](CO)O[C@H]2n2cc(/C=C/Br)c(=O)[nH]c2=O)cc1,IC50,Deoxynucleoside kinase,182 µM
same,IC50,[1],44 µM
same,IC50,Thymidine kinase [2],68 µM
same,IC50,Thymidine kinase [4],39 µM
CCCCC(=O)O[C@H]1[C@H](O)[C@@H](CO)O[C@H]1n1cc(C)c(=O)[nH]c1=O,IC50,Thymidine kinase [2],> 1000 µM
O=C(Cc1ccccc1)O[C@H]1[C@H](O)[C@@H](CO)O[C@H]1n1cc(/C=C/Br)c(=O)[nH]c1=O,IC50,Deoxynucleoside kinase,419 µM
same,IC50,[1],74 µM
same,IC50,Thymidine kinase [2],247 µM
same,IC50,Thymidine kinase [4],268 µM
CCCCCCCCO[C@H]1[C@H](O)[C@@H](CO)O[C@H]1n1cc(C)c(=O)n(CCCCCCCC)c1=O,IC50,Deoxynucleoside kinase,> 1000 µM
same,IC50,[1],> 1000 µM
same,IC50,Thymidine kinase [2],> 1000 µM
same,IC50,Thymidine kinase [4],> 1000 µM
CCCCCCCCn1c(=O)c(C)cn([C@@H]2O[C@H](CO)[C@@H](O)[C@@H]2O)c1=O,IC50,Deoxynucleoside kinase,> 500 µM
same,IC50,[1],> 500 µM
same,IC50,Thymidine kinase [2],> 500 µM
same,IC50,[3],> 500 µM
same,IC50,Thymidine kinase [4],> 500 µM
CCCCCCCCCC(=O)O[C@H]1[C@H](O)[C@@H](CO)O[C@H]1n1cc(C)c(=O)[nH]c1=O,IC50,Thymidine kinase [2],≥ 1000 µM
